Measurements reported in ChEMBL document CHEMBL1150282, “Synthesis and biological evaluation of pyridazinone analogues as potential cardiac positron emission tomography tracers” (J Med Chem, 2008).

System: Blood
Assay: Biodistribution in Sprague-Dawley rat blood at 15 uCi, iv after 30 mins
Format: ADME, organism-based
Conditions: in vivo, 0.5 h
In short: (§1)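 Male Sprague–Dawley rats (300–400 g) anesthetized with sodium pentobarbital 50 mg/kg ip; left femoral vein cannulated; about 15 µCi radiotracer in 0.3 mL 10% ethanol saline given iv. Killed in CO₂ at 30 or 120 min (n = 3 per time point); tissues weighed and gamma-counted. Counts decay-corrected, net dose from syringe and catheter residues subtracted; expressed as %ID/g ± SD.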

Drug uptake [% ID/g]	SMILES
0.11	CC(C)(C)n1ncc(OCc2ccc(CCCCF)cc2)c(Cl)c1=O
0.11	CC(F)CCc1ccc(COc2cnn(C(C)(C)C)c(=O)c2Cl)cc1 (centres undefined)
0.09	CC(F)COc1ccc(COc2cnn(C(C)(C)C)c(=O)c2Cl)cc1 (centres undefined)

System: Heart
Assay: Biodistribution in Sprague-Dawley rat heart at 15 uCi, iv after 30 mins
Format: ADME, organism-based
Conditions: in vivo, 0.5 h
In short: as §1

Drug uptake [% ID/g]	SMILES
2.94	CC(C)(C)n1ncc(OCc2ccc(CCCCF)cc2)c(Cl)c1=O
2.25	CC(F)CCc1ccc(COc2cnn(C(C)(C)C)c(=O)c2Cl)cc1 (centres undefined)
1.15	CC(F)COc1ccc(COc2cnn(C(C)(C)C)c(=O)c2Cl)cc1 (centres undefined)

System: Blood
Assay: Biodistribution in Sprague-Dawley rat blood at 15 uCi, iv after 120 mins
Format: ADME, organism-based
Conditions: in vivo, 2 h
In short: as §1

Drug uptake [% ID/g]	SMILES
0.04	CC(C)(C)n1ncc(OCc2ccc(CCCCF)cc2)c(Cl)c1=O
0.04	CC(F)COc1ccc(COc2cnn(C(C)(C)C)c(=O)c2Cl)cc1 (centres undefined)

System: Femur
Assay: Biodistribution in Sprague-Dawley rat femur at 15 uCi, iv after 120 mins
Format: ADME, organism-based
Conditions: in vivo, 2 h
In short: as §1

Drug uptake [% ID/g]	SMILES
1.16	CC(C)(C)n1ncc(OCc2ccc(CCCCF)cc2)c(Cl)c1=O
2.38	CC(F)CCc1ccc(COc2cnn(C(C)(C)C)c(=O)c2Cl)cc1 (centres undefined)
3.91	CC(F)COc1ccc(COc2cnn(C(C)(C)C)c(=O)c2Cl)cc1 (centres undefined)

System: Liver
Assay: Biodistribution in Sprague-Dawley rat liver at 15 uCi, iv after 120 mins
Format: ADME, organism-based
Conditions: in vivo, 2 h
In short: as §1

Drug uptake [% ID/g]	SMILES
0.62	CC(C)(C)n1ncc(OCc2ccc(CCCCF)cc2)c(Cl)c1=O
0.63	CC(F)CCc1ccc(COc2cnn(C(C)(C)C)c(=O)c2Cl)cc1 (centres undefined)
0.4	CC(F)COc1ccc(COc2cnn(C(C)(C)C)c(=O)c2Cl)cc1 (centres undefined)

System: not listed separately
Assay: Ratio of drug uptake in heart to lung of Sprague-Dawley rat at 15 uCi, iv after30 mins
Format: ADME, organism-based
Conditions: in vivo, 0.5 h
In short: (§2)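 Same rat protocol: pentobarbital-anesthetized male SD rats (300–400 g), about 15 µCi iv in 10% ethanol saline via femoral vein, three animals per point, gamma counting of weighed tissues with decay correction. Ratios formed from heart %ID/g over blood, lung, liver or femur %ID/g at 30 min post injection.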

Activity	SMILES
14.93	CC(C)(C)n1ncc(OCc2ccc(CCCCF)cc2)c(Cl)c1=O
12.49	CC(F)CCc1ccc(COc2cnn(C(C)(C)C)c(=O)c2Cl)cc1 (centres undefined)
11.41	CC(F)COc1ccc(COc2cnn(C(C)(C)C)c(=O)c2Cl)cc1 (centres undefined)

System: not listed separately
Assay: Ratio of drug uptake in heart to liver of Sprague-Dawley rat at 15 uCi, iv after30 mins
Format: ADME, organism-based
Conditions: in vivo, 0.5 h
In short: as §2

Activity	SMILES
1.45	CC(C)(C)n1ncc(OCc2ccc(CCCCF)cc2)c(Cl)c1=O
1.78	CC(F)CCc1ccc(COc2cnn(C(C)(C)C)c(=O)c2Cl)cc1 (centres undefined)
2.62	CC(F)COc1ccc(COc2cnn(C(C)(C)C)c(=O)c2Cl)cc1 (centres undefined)

System: Lung
Assay: Biodistribution in Sprague-Dawley rat lung at 15 uCi, iv after 30 mins
Format: ADME, organism-based
Conditions: in vivo, 0.5 h
In short: as §1

Drug uptake [% ID/g]	SMILES
0.01	CC(C)(C)n1ncc(OCc2ccc(CCCCF)cc2)c(Cl)c1=O
0.18	CC(F)CCc1ccc(COc2cnn(C(C)(C)C)c(=O)c2Cl)cc1 (centres undefined)
0.1	CC(F)COc1ccc(COc2cnn(C(C)(C)C)c(=O)c2Cl)cc1 (centres undefined)

System: Lung
Assay: Biodistribution in Sprague-Dawley rat lung at 15 uCi, iv after 120 mins
Format: ADME, organism-based
Conditions: in vivo, 2 h
In short: as §1

Drug uptake [% ID/g]	SMILES
0.18	CC(C)(C)n1ncc(OCc2ccc(CCCCF)cc2)c(Cl)c1=O
0.14	CC(F)CCc1ccc(COc2cnn(C(C)(C)C)c(=O)c2Cl)cc1 (centres undefined)
0.06	CC(F)COc1ccc(COc2cnn(C(C)(C)C)c(=O)c2Cl)cc1 (centres undefined)

System: not listed separately
Assay: Ratio of drug uptake in heart to femur of Sprague-Dawley rat at 15 uCi, iv after30 mins
Format: ADME, organism-based
Conditions: in vivo, 0.5 h
In short: as §2

Activity	SMILES
6.84	CC(C)(C)n1ncc(OCc2ccc(CCCCF)cc2)c(Cl)c1=O
1.98	CC(F)CCc1ccc(COc2cnn(C(C)(C)C)c(=O)c2Cl)cc1 (centres undefined)
0.4	CC(F)COc1ccc(COc2cnn(C(C)(C)C)c(=O)c2Cl)cc1 (centres undefined)

System: not listed separately
Assay: Ratio of drug uptake in heart to blood of Sprague-Dawley rat at 15 uCi, iv after 30 mins
Format: ADME, organism-based
Conditions: heart and blood (heart-to-blood ratio), read-out: Activity
In short: as §2

Kp at 0.5 h	SMILES
60.7	CC(C)(C)n1ncc(OCc2ccc(CCCCF)cc2)c(Cl)c1=O
20.8	CC(F)CCc1ccc(COc2cnn(C(C)(C)C)c(=O)c2Cl)cc1 (centres undefined)
13.2	CC(F)COc1ccc(COc2cnn(C(C)(C)C)c(=O)c2Cl)cc1 (centres undefined)

System: Femur
Assay: Biodistribution in Sprague-Dawley rat femur at 15 uCi, iv after 30 mins
Format: ADME, organism-based
Conditions: in vivo, 0.5 h
In short: as §1

Drug uptake [% ID/g]	SMILES
0.43	CC(C)(C)n1ncc(OCc2ccc(CCCCF)cc2)c(Cl)c1=O
1.14	CC(F)CCc1ccc(COc2cnn(C(C)(C)C)c(=O)c2Cl)cc1 (centres undefined)
2.91	CC(F)COc1ccc(COc2cnn(C(C)(C)C)c(=O)c2Cl)cc1 (centres undefined)

System: not listed separately
Assay: Inhibition of mitochondrial complex 1 in bovine heart mitochondria assessed as effect on rate of NADH oxidation
Parameters: species or system Bos taurus
Conditions: not given
In short: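 Bovine heart submitochondrial particles (45 µg/mL final) in 50 mM K₂HPO₄ pH 7.4 with 0.4 µM antimycin A and 2 mM KCN. Inhibitor at varying concentrations preincubated 4 min, then 100 µM decyl ubiquinone and 50 µM NADH added. NADH oxidation followed at 340 nm, 37 °C, 120 s; IC50 is concentration giving 50% inhibition.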

SMILES	IC50 [nM]
CC(C)(C)n1ncc(OCc2ccc(CCCCF)cc2)c(Cl)c1=O	15
CC(F)CCc1ccc(COc2cnn(C(C)(C)C)c(=O)c2Cl)cc1 (centres undefined)	10
CC(F)COc1ccc(COc2cnn(C(C)(C)C)c(=O)c2Cl)cc1 (centres undefined)	8

System: Heart
Assay: Biodistribution in Sprague-Dawley rat heart at 15 uCi, iv after 120 mins
Format: ADME, organism-based
Conditions: in vivo, 2 h
In short: as §1

Drug uptake [% ID/g]	SMILES
2.99	CC(C)(C)n1ncc(OCc2ccc(CCCCF)cc2)c(Cl)c1=O
2.14	CC(F)CCc1ccc(COc2cnn(C(C)(C)C)c(=O)c2Cl)cc1 (centres undefined)
1.14	CC(F)COc1ccc(COc2cnn(C(C)(C)C)c(=O)c2Cl)cc1 (centres undefined)

System: Liver
Assay: Biodistribution in Sprague-Dawley rat liver at 15 uCi, iv after 30 mins
Format: ADME, organism-based
Conditions: in vivo, 0.5 h
In short: as §1

Drug uptake [% ID/g]	SMILES
2.03	CC(C)(C)n1ncc(OCc2ccc(CCCCF)cc2)c(Cl)c1=O
1.27	CC(F)CCc1ccc(COc2cnn(C(C)(C)C)c(=O)c2Cl)cc1 (centres undefined)
0.44	CC(F)COc1ccc(COc2cnn(C(C)(C)C)c(=O)c2Cl)cc1 (centres undefined)
